# Assay results from ChEMBL document CHEMBL5674880 (PLoS One, 2018).
# Legend:
# Assay type in all cases: functional, cell-based
# DBTRG-05MG = test: Antiproliferative activity against human DBTRG-05MG cells after 10 days; conditions: 240 h
# SK-MEL-28 = test: Antiproliferative activity against human SK-MEL-28 cells after 10 days; conditions: SK-MEL-28, 240 h
# BPH-1 = test: Antiproliferative activity against human BPH-1 cells after 10 days; conditions: BPH-1, 240 h
# How it was run: (§1)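 Tested as part of a 240-line cancer cell panel (Eurofins Oncopanel); all lines were mycoplasma-negative and STR-verified. Cells were exposed to a compound concentration series in 2D culture for 10 days. The highest concentration was 10 μM or 25 μM, depending on the inhibitor. Antiproliferative IC50 was derived from the mean of three biological replicates.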
# COLO-829 = test: Antiproliferative activity against human COLO-829 cells after 10 days; conditions: COLO-829, 240 h
# SW1088 = test: Antiproliferative activity against human SW1088 cells after 10 days; conditions: SW1088, 240 h
# C32 = test: Antiproliferative activity against human C32 cells after 10 days; conditions: C32, 240 h
# Detroit 562 = test: Antiproliferative activity against human Detroit 562 cells after 10 days; conditions: Detroit 562, 240 h
# MX1 = test: Antiproliferative activity against human MX1 cells after 10 days; conditions: MX1, 240 h
# CRO-AP2 = test: Antiproliferative activity against human CRO-AP2 cells after 10 days; conditions: CRO-AP2, 240 h
# How it was run: (§2)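 10-day 2D proliferation screen of a broad cancer cell panel (about 240 lines, Eurofins Oncopanel). All lines were mycoplasma negative and STR verified. Compounds were dosed up to a top concentration of 10 μM or 25 μM, depending on the inhibitor. Anti-proliferative IC50 values are the average of three biological replicates.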
# U2OS = test: Antiproliferative activity against human U2OS cells after 10 days; conditions: 240 h
# SK-N-DZ = test: Antiproliferative activity against human SK-N-DZ cells after 10 days; conditions: 240 h
# DOHH-2 = test: Antiproliferative activity against human DOHH-2 cells after 10 days; conditions: DOHH-2, 240 h; how it was run: as §2
# SK-MEL3 = test: Antiproliferative activity against human SK-MEL3 cells after 10 days; conditions: SK-MEL3, 240 h
# MEG-01 = test: Antiproliferative activity against human MEG-01 cells after 10 days; conditions: MEG-01, 240 h
# How it was run: (§3)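 Broad cancer cell line panel (Eurofins Oncopanel, about 240 lines; mycoplasma negative, STR verified) grown in 2D culture and exposed to compound in a 10-day proliferation assay. The top concentration was 10 μM for the SMYD2 inhibitor series and 25 μM for the SMYD3 inhibitor. The proliferative IC50 is taken from concentration-response data, each value the mean of three biological replicates.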
# [1] = Antiproliferative activity against human HUH-6-clone5 cells after 10 days; conditions: HUH-6-clone5, 240 h; how it was run: as §2
# CCRF-CEM = test: Antiproliferative activity against human CCRF-CEM cells after 10 days; conditions: 240 h
# SR = test: Antiproliferative activity against human SR cells after 10 days; conditions: 240 h
# HuP-T4 = test: Antiproliferative activity against human HuP-T4 cells after 10 days; conditions: HuP-T4, 240 h; how it was run: as §3
# Calu-1 = test: Antiproliferative activity against human Calu-1 cells after 10 days; conditions: Calu-1, 240 h; how it was run: as §2
# HEC-1-A = test: Antiproliferative activity against human HEC-1-A cells after 10 days; conditions: 240 h; how it was run: as §2
# MDA-MB-231 = test: Antiproliferative activity against human MDA-MB-231 cells after 10 days; conditions: MDA-MB-231, 240 h; how it was run: as §3
# SK-N-AS = test: Antiproliferative activity against human SK-N-AS cells after 10 days; conditions: 240 h
# DMS-114 = test: Antiproliferative activity against human DMS-114 cells after 10 days; conditions: DMS-114, 240 h; how it was run: as §2
# SNU-16 = test: Antiproliferative activity against human SNU-16 cells after 10 days; conditions: SNU-16, 240 h
# HT-29 = test: Antiproliferative activity against human HT-29 cells after 10 days; conditions: HT-29, 240 h; how it was run: as §2
# SW684 = test: Antiproliferative activity against human SW684 cells after 10 days; conditions: SW684, 240 h
# CAMA-1 = test: Antiproliferative activity against human CAMA-1 cells after 10 days; conditions: CAMA-1, 240 h; how it was run: as §1
# HepG2 = test: Antiproliferative activity against human HepG2 cells after 10 days; conditions: HepG2, 240 h; how it was run: as §2
# SW480 = test: Antiproliferative activity against human SW480 cells after 10 days; conditions: SW480, 240 h
# C-4-II = test: Antiproliferative activity against human C-4-II cells after 10 days; conditions: 240 h
# MHH-PREB-1 = test: Antiproliferative activity against human MHH-PREB-1 cells after 10 days; conditions: MHH-PREB-1, 240 h; how it was run: as §3
# HLE = test: Antiproliferative activity against human HLE cells after 10 days; conditions: 240 h
# CWR22R = test: Antiproliferative activity against human 22Rv1 cells after 10 days; conditions: 22Rv1, 240 h; how it was run: as §1
# SW48 = test: Antiproliferative activity against human SW48 cells after 10 days; conditions: SW48, 240 h
# G-401 = test: Antiproliferative activity against human G-401 cells after 10 days; conditions: G-401, 240 h; how it was run: as §2
# ChaGo-K-1 = test: Antiproliferative activity against human ChaGo-K-1 cells after 10 days; conditions: ChaGo-K-1, 240 h; how it was run: as §2
# MDA-MB-468 = test: Antiproliferative activity against human MDA-MB-468 cells after 10 days; conditions: MDA-MB-468, 240 h
# [2] = Antiproliferative activity against human OE21 cells after 10 days; conditions: OE21, 240 h; how it was run: as §3
# J-RT3-T3-5 = test: Antiproliferative activity against human J-RT3-T3-5 cells after 10 days; conditions: J-RT3-T3-5, 240 h; how it was run: as §3
# NCI-H441 = test: Antiproliferative activity against human NCI-H441 cells after 10 days; conditions: NCI-H441, 240 h; how it was run: as §3
# SAOS-2 = test: Antiproliferative activity against human SAOS-2 cells after 10 days; conditions: SAOS-2, 240 h
# NCI-H460 = test: Antiproliferative activity against human NCI-H460 cells after 10 days; conditions: NCI-H460, 240 h
# H4 = test: Antiproliferative activity against human H4 cells after 10 days; conditions: H4, 240 h
# NCI-H446 = test: Antiproliferative activity against human NCI-H446 cells after 10 days; conditions: NCI-H446, 240 h; how it was run: as §3
smiles,measurement,setting,value
O=C(NC1CN(Cc2cnn(Cc3ccccc3)c2)C1)c1cn(C2CC2)nn1,IC50,DBTRG-05MG,> 10 µM
same,IC50,SK-MEL-28,> 10 µM
same,IC50,BPH-1,> 10 µM
same,IC50,COLO-829,5.73 µM
same,IC50,SW1088,> 10 µM
same,IC50,C32,> 10 µM
same,IC50,Detroit 562,> 10 µM
same,IC50,MX1,> 10 µM
same,IC50,CRO-AP2,0.075 µM
same,IC50,U2OS,> 10 µM
same,IC50,SK-N-DZ,> 10 µM
same,IC50,DOHH-2,> 10 µM
same,IC50,SK-MEL3,> 10 µM
same,IC50,MEG-01,> 10 µM
same,IC50,[1],> 10 µM
same,IC50,CCRF-CEM,> 10 µM
same,IC50,SR,> 10 µM
same,IC50,HuP-T4,> 10 µM
same,IC50,Calu-1,> 10 µM
same,IC50,HEC-1-A,> 10 µM
same,IC50,MDA-MB-231,> 10 µM
same,IC50,SK-N-AS,> 10 µM
same,IC50,DMS-114,> 10 µM
same,IC50,SNU-16,> 10 µM
same,IC50,HT-29,> 10 µM
same,IC50,SW684,> 10 µM
same,IC50,CAMA-1,> 10 µM
same,IC50,HepG2,> 10 µM
same,IC50,SW480,> 10 µM
same,IC50,C-4-II,> 10 µM
same,IC50,MHH-PREB-1,> 10 µM
same,IC50,HLE,> 10 µM
same,IC50,CWR22R,> 10 µM
same,IC50,SW48,> 10 µM
same,IC50,G-401,> 10 µM
same,IC50,ChaGo-K-1,> 10 µM
same,IC50,MDA-MB-468,> 10 µM
same,IC50,[2],3.4 µM
same,IC50,J-RT3-T3-5,0.003 µM
same,IC50,NCI-H441,> 10 µM
same,IC50,SAOS-2,> 10 µM
same,IC50,NCI-H460,> 10 µM
same,IC50,H4,> 10 µM
same,IC50,NCI-H446,> 10 µM
Cc1cn(CCN2CCN(c3ccccc3-c3cc(C#N)cc(C(=O)NCCCN4CCCC4)c3)CC2)c2ccccc12,IC50,BPH-1,3.49 µM
same,IC50,SW1088,1.18 µM
same,IC50,CRO-AP2,2.26 µM
same,IC50,U2OS,1.68 µM
same,IC50,SK-N-DZ,3.76 µM
same,IC50,DOHH-2,0.263 µM
same,IC50,SK-MEL3,1.39 µM
same,IC50,MEG-01,1.28 µM
same,IC50,[1],1.34 µM
same,IC50,HuP-T4,3.48 µM
same,IC50,Calu-1,2.85 µM
same,IC50,HEC-1-A,1.05 µM
same,IC50,MDA-MB-231,1.07 µM
same,IC50,DMS-114,2.33 µM
same,IC50,SNU-16,0.993 µM
same,IC50,HT-29,1.26 µM
same,IC50,SW684,5.75 µM
same,IC50,CAMA-1,2.93 µM
same,IC50,HepG2,2.35 µM
same,IC50,SW480,2.15 µM
same,IC50,MHH-PREB-1,1.06 µM
same,IC50,CWR22R,1.06 µM
same,IC50,SW48,1.35 µM
same,IC50,G-401,0.905 µM
same,IC50,ChaGo-K-1,1.23 µM
same,IC50,[2],1.06 µM
same,IC50,J-RT3-T3-5,1.18 µM
same,IC50,NCI-H441,5.63 µM
same,IC50,SAOS-2,3.03 µM
same,IC50,NCI-H446,3.16 µM
